Laboratory results reported in ChEMBL document CHEMBL1146753, “Tetrahydroisoquinolines as subtype selective estrogen agonists/antagonists” (Bioorg Med Chem Lett, 2004).

Assays:
Estrogen receptor beta = Estrogen receptor beta (Homo sapiens, UniProt Q92731); experiment: In vitro concentration required to inhibit [3H]estradiol binding to human estrogen receptor beta expressed in 293T cells; assay type: cell-based
Outline: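 Increasing competitor concentrations from DMSO stocks. Incubated 16 h at 4 °C. Dextran-coated charcoal for 15 min at room temperature, then centrifuged. Supernatant counted by scintillation. Means of ≥3 experiments.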

Estrogen receptor = target: T1, Estrogen receptor (Homo sapiens, UniProt P03372); experiment: In vitro concentration required to inhibit [3H]estradiol binding to human estrogen receptor alpha expressed in 293T cells; assay type: cell-based
T1 sequence (P03372 whole entry): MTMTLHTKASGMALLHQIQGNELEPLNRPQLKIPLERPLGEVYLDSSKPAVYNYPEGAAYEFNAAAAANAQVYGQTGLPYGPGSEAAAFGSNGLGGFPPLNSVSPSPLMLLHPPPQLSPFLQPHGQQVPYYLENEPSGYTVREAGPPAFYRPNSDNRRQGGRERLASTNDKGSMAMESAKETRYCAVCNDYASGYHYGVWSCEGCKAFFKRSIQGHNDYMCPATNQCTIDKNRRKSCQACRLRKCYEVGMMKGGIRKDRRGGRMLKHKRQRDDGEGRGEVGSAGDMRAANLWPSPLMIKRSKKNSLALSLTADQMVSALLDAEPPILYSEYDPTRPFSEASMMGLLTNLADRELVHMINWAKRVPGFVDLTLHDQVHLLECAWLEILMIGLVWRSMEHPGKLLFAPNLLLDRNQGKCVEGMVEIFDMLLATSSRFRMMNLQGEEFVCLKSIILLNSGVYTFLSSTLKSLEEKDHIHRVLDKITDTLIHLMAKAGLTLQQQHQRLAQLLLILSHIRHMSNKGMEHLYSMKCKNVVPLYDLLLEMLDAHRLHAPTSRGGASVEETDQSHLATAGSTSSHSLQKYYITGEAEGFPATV

MCF7 [1] = experiment: Inhibitory concentration required for antagonistic activity in MCF-7 cell lines derived from breast tumors that predominantly express ER-alpha; assay type: functional, cell-based; conditions: Homo sapiens
MCF7 [2] = experiment: Percent inhibition of antagonistic activity in MCF-7 cell lines derived from breast tumors that predominantly express ER-alpha; assay type: functional, Homo sapiens
MCF7 [3] = experiment: Effective concentration required for agonistic activity in MCF-7 cell lines derived from breast tumors that predominantly express ER-alpha; assay type: functional, cell-based; conditions: Homo sapiens
Outline: (§1)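 MCF7 cells plated at 6000/well in IMDM with 5% FBS and attached overnight. Steroid-depleted over 48 h with two changes of medium containing 5% charcoal-dextran stripped FBS. Compounds given as log dilutions from 10^-13 to 10^-6 M in 0.1% DMSO, 8 replicate wells each. Medium and compound renewed at day 4. DNA content measured by Hoechst 33258 after 7 days total exposure.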

MCF7 [4] = experiment: Percent agonistic activity in MCF-7 cell lines derived from breast tumors that predominantly express ER-alpha; assay type: functional, Homo sapiens; outline: as §1

Chain of Estrogen receptor beta (Q92731 whole entry): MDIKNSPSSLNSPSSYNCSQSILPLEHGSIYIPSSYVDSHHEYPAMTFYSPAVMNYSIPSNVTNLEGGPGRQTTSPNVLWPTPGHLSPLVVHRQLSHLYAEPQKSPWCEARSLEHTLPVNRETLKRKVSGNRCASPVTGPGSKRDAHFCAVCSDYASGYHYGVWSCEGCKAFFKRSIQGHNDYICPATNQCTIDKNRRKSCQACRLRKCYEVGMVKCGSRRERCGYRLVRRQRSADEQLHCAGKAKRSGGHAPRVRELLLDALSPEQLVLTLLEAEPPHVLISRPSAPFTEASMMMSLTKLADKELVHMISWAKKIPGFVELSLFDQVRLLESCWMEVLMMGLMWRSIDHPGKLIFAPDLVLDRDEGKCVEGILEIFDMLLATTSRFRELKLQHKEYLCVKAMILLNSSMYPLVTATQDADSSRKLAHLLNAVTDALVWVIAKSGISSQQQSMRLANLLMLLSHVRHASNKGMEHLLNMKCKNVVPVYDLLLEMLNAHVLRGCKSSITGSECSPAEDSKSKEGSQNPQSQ

Structure (SMILES)	IC50 (Estrogen receptor beta) [nM]	IC50 (Estrogen receptor) [nM]	IC50 (MCF7 [1]) [nM]	Inhibition (MCF7 [2]) [%]	EC50 (MCF7 [3]) [nM]	Activity (MCF7 [4]) [%]
O=C(N1CCc2cc(O)ccc2C1c1ccc(Br)cc1)C(F)(F)F (stereo unspecified)	22	165				
Oc1ccc2c(c1)CCN(c1ccccc1)C2Cc1ccccc1 (stereo unspecified)	66.4	6.7				
Oc1ccc2c(c1)CCN(c1ccccc1)C2c1ccc(OCCN2CCCC2)cc1 (stereo unspecified)	22.2	11.5				
O=C(c1ccccc1)N1CCc2cc(O)ccc2C1c1ccc(OCCN2CCCC2)cc1 (stereo unspecified)	2250	562				
O=S(=O)(c1ccc2ccccc2c1)N1CCc2cc(O)ccc2C1c1ccc(OCCN2CCCC2)cc1 (stereo unspecified)	1080	112				
Oc1ccc2c(c1)CCN(c1ccccc1)C2c1cccs1 (stereo unspecified)	26.3	50				
O=C(N1CCc2cc(O)ccc2C1c1ccccc1)C(F)(F)F (stereo unspecified)	27.4	235				
O=C(N1CCc2cc(O)ccc2[C@@H]1c1ccc(O)cc1)C(F)(F)F	> 3200	> 3200				
Cc1ccc(S(=O)(=O)N2CCc3cc(O)ccc3C2c2ccc(OCCN3CCCC3)cc2)cc1 (stereo unspecified)	71.2	24.8	29.8	66		
Oc1ccc2c(c1)CCN(c1ccccc1)C2C1CCCCC1 (stereo unspecified)	99	29.8			11.1	93
O=S(=O)(c1ccccc1)N1CCc2cc(O)ccc2C1c1ccc(OCCN2CCCC2)cc1 (stereo unspecified)	18.5	5.2				
O=S(=O)(c1ccccc1)N1Cc2cc(O)ccc2C(c2ccc(O)cc2)C1 (stereo unspecified)	41.7	120				
O=C(N1CCc2cc(O)ccc2C1c1ccc(OCCN2CCCC2)cc1)C(F)(F)F (stereo unspecified)	93.3	28.7	86.6	83		
Oc1ccc2c(c1)CCN(c1ccccc1)C2CC1CCCCC1 (stereo unspecified)	295	53.1				
CC(C)C1c2ccc(O)cc2CCN1c1ccccc1 (stereo unspecified)	180	42.7				
Oc1ccc2c(c1)CCN(c1ccccc1)C2c1ccccc1 (stereo unspecified)	48.8	30.7				
O=C(N1CCc2cc(O)ccc2C1c1cccs1)C(F)(F)F (stereo unspecified)	63.5	385				
CCCc1ccc(S(=O)(=O)N2CCc3cc(O)ccc3C2c2ccc(OCCN3CCCC3)cc2)cc1 (stereo unspecified)	133	29.4				
Oc1ccc2c(c1)CCN(Cc1ccc3c(c1)OCO3)C2c1ccc(OCCN2CCCC2)cc1 (stereo unspecified)	220	9.2				
O=C(c1ccccc1)N1Cc2cc(O)ccc2C(c2ccc(O)cc2)C1 (stereo unspecified)	27.9	160				
O=S(=O)(c1cccc2ccccc12)N1CCc2cc(O)ccc2C1c1ccc(OCCN2CCCC2)cc1 (stereo unspecified)	21.3	5.6	51.3	96		
O=C(N1Cc2cc(O)ccc2C(c2ccc(O)cc2)C1)C(F)(F)F (stereo unspecified)	11.4	123				
O=C(N1CCc2cc(O)ccc2[C@H]1c1ccc(O)cc1)C(F)(F)F	8.9	53.6				
CN(C)C(=O)/C=C/c1ccc(N2CCc3cc(O)ccc3C2c2ccccc2)cc1 (stereo unspecified)	8.7	8				
O=C(/C=C/c1ccc(N2CCc3cc(O)ccc3C2c2ccccc2)cc1)N1CCOCC1 (stereo unspecified)	4.8	5.9				
O=S(=O)(c1cccc2ccccc12)N1Cc2cc(O)ccc2C(c2ccc(O)cc2)C1 (stereo unspecified)	10.7	28				
Oc1ccc(C2CN(Cc3ccccc3)Cc3cc(O)ccc32)cc1 (stereo unspecified)	13.1	20.1				
CCOC(=O)N1CCc2cc(O)ccc2C1c1ccc(OCCN2CCCC2)cc1 (stereo unspecified)	293	44.3				
Oc1ccc2c(c1)CCN(Cc1ccccc1)C2c1ccc(OCCN2CCCC2)cc1 (stereo unspecified)	42.2	4.7				
